Measured values published in publication PMC4979993 (Nature structural & molecular biology, 2011).
Several values for one entry are separate records, joined by “and”; a condition that tells them apart may be missing. Equal values may be shown once. Entries after “also recorded” stand apart in the source; their conditions may differ. Blank lines part the entries; values can stand above or below the substance they belong to.

How the values were obtained:
Aβ1–40 fibrils = Aβ1–40 fibrils (Homo sapiens, UniProt P05067); assay: cTCCD analysis of disaggregation of Aβ1–40 fibrils; assay type: biochemical; conditions: for ΔG° (dimer) / ΔG° (larger oligomer): from steady state apparent size distributions
Method in brief: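 Fibrils grown statically from 8 μM labeled Aβ1–40, 72 h, 37 °C. Pelleted at ~10,000×g for 30 min, washed twice in SSPE pH 7.4, then resuspended. Where used, AlexaFluor647-labeled human serum clusterin was incubated with fibrils 12–16 h at 21 °C and unbound removed by centrifugation (100–200 nM bound). Released species tracked by cTCCD to plateau (~50 h). Rates fitted with monomolecular dissociation functions.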

amyloid fibrils = conditions: previous bulk measurements; cited from earlier work
Aβ1–40 [1] = assay: cTCCD single-molecule analysis of Aβ1–40 aggregation; assay type: biochemical
Method in brief: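 Equimolar HiLyteFluor488- and HiLyteFluor647-labeled Aβ1–40 (2 μM) in SSPE pH 7.4, 37 °C, 200 rpm agitation; with or without clusterin at 1:1 molar. Sampled every 2–3 h and diluted to picomolar for two-colour confocal coincidence detection (1 ms bins, stage scanned 200 µm s⁻¹). Coincident bursts were scored as oligomers. Apparent size came from their brightness relative to non-coincident monomer bursts; n=3.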

Aβ1–40 fibril formation [2] = assay: Bulk aggregation / fibril formation of Aβ1–40; assay type: biochemical; conditions: HiLyteFluor488 or HiLyteFluor647 label, control experiments
Aβ1–40 [3] = assay: TIRFM imaging of species in Aβ1–40 aggregation; assay type: biochemical
Method in brief: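 Dual-label HiLyteFluor488/HiLyteFluor647 Aβ1–40 (monomer stocks in pH 12 NaOH, ice-sonicated 30 min) diluted into SSPE pH 7.4. Incubated 24 h at 37 °C with 200 rpm agitation. Human serum-derived clusterin was added at 4 h where used. Species on surface imaged by two-colour TIRFM (488 and 633 nm excitation, split-EMCCD, 7.9 frames s⁻¹). Sizes compared by two-sample, two-tailed, independent t-test.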

[4] = cited from earlier work
Aβ1–40 fibril formation [5] = conditions: cited from earlier work
Aβ1–40 oligomers = assay: Formation and persistence of clusterin:Aβ complexes; assay type: binding
Method in brief: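 HiLyteFluor488 or HiLyteFluor647-labeled Aβ1–40, from NaOH-solubilised monomer in SSPE pH 7.4, is aggregated at 37 °C, 200 rpm, with AlexaFluor647-labeled human serum clusterin at 1:1 molar ratio, or released from pre-formed clusterin-bound fibrils. Complexes are diluted to […] at 21 °C and sampled over time by two-colour coincidence detection (cTCCD). Persistence is compared by two-tailed t-tests.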

[6] = Disaggregation, without clusterin, n=3, s.d.
[7] = Disaggregation, without clusterin, n=12, s.d.
[8] = without clusterin, disaggregation, n=12
[9] = with clusterin, disaggregation, n=8

Final concentration of all species (Aβ1–40 fibrils; [8]): 270 ± 20 (12) nM
Final concentration of oligomeric species (Aβ1–40 fibrils; [8]): 0.16 ± 0.06 (12) nM
Substance: amyloid-β1–40 [Aβ1–40]
ΔG° (dimer) (Aβ1–40 fibrils; [6]): −18.2 ± 0.5 (3) kJ mol^−1
ΔG° (larger oligomer) (Aβ1–40 fibrils; [7]): −38.9 ± 2.7 (12) kJ mol^−1
ΔH° (dimer) (Aβ1–40 fibrils; [6]): −43.8 ± 24.5 (3) kJ mol^−1
ΔS° dimer (Aβ1–40 fibrils; [6]): −80.8 ± 83.5 (3) kJ mol^−1
ΔH° (larger oligomer) (Aβ1–40 fibrils; [7]): −29.1 ± 0.3 (12) kJ mol^−1
ΔS° larger than dimer (Aβ1–40 fibrils; [7]): 28.3 ± 1.1 (12) kJ mol^−1
free energy of the formation of amyloid fibrils (amyloid fibrils): –36 kJ mol^−1
oligomers as share of total number of molecules (Aβ1–40 [1]; 30 nM Aβ1–40, 37 °C): approximately 1%
concentration of oligomers formed (Aβ1–40 [1]; 30 nM Aβ1–40, SSPE pH 7.4, 37 °C, agitation): 300 pM
distribution of apparent oligomer sizes (Aβ1–40 [1]; 600 nM – 2 µM and 30 nM, aggregation and disaggregation): decreased exponentially with increasing apparent size; also recorded: effectively the same as that formed at a concentration of 30 nM; also recorded: approximately exponential decrease with apparent size
oligomers as share of total molecules at peak (Aβ1–40 [1]; 2 μM Aβ1–40, 37 °C): approximately 1%
decrease in monomer concentration during growth phase of fibril formation (Aβ1–40 [1]; 2 μM Aβ1–40, 37 °C, agitation): 75%
peak concentration of stable oligomeric species (Aβ1–40 [1]; 2 μM Aβ1–40, SSPE pH 7.4, 37 °C, agitation): ~ 20 nM
ΔG° (dimer) (Aβ1–40 [1]; Aggregation, without clusterin, from steady state apparent size distributions, n=4, s.d.): −23.0 ± 2.9 (4) kJ mol^−1
range of oligomer sizes formed (Aβ1–40 [1]; cTCCD, apparent size): dimers to 50mers
stability of the majority of soluble oligomeric species (Aβ1–40 [1]; ~25–50 pM, 21 °C): over three
effect of fluorophores on bulk aggregation behavior (Aβ1–40 fibril formation [2]): neither fluorophore had any appreciable effect on the bulk aggregation behavior
average size of species present (Aβ1–40 [3]; 2 μM Aβ1–40 without clusterin, 24 h aggregation, s.e.m.): 1400 ± 200 nm
Aβ1–40 clearance time in vivo [4]: ~ 14 h
Aβ1–40 production time in vivo [4]: ~ 15 h

Rate of clusterin release (Aβ1–40 fibrils; with clusterin, disaggregation of fibrils, n=3, s.e.m.): (9.8 ± 0.9)×10^−7 (3) s^−1
Final soluble clusterin concentration (Aβ1–40 fibrils; with clusterin, disaggregation, n=3): 90 ± 14 (3) nM
Final concentration of all species (Aβ1–40 fibrils; [9]): 120 ± 20 (8) nM
Final concentration of oligomeric species (Aβ1–40 fibrils; [9]): 0.42 ± 0.1 (8) nM
effect on monomer concentration (Aβ1–40 fibrils; with vs without clusterin, plateau region, n=8, P-value 0.0003, t-test): decreased monomer concentration
Substance: clusterin: extracellular chaperone protein, extracted from human serum
ΔG° (dimer) (Aβ1–40 fibrils; Disaggregation, with clusterin, n=4, s.d.): −25.8 ± 2.6 kJ mol^−1 and −25.8 ± 2.6 (4) kJ mol^−1
ΔG° (larger oligomer) (Aβ1–40 fibrils; Disaggregation, with clusterin, n=12, s.d.): −43.9 ± 1.0 kJ mol^−1 and −43.9 ± 1.0 (12) kJ mol^−1
effect on rate and extent of fibril disaggregation (Aβ1–40 fibrils; clusterin bound to Aβ fibrils): decrease both the rate and the extent of fibril disaggregation
effect on oligomer concentration / total oligomer population (Aβ1–40 fibrils; with vs without clusterin, plateau region, n=8, P-value 0.002, t-test): increased oligomer concentration; also recorded: increase in the total oligomer population
effect on distribution of the sizes of Aβ1–40 oligomers (Aβ1–40 [1]; in presence of clusterin): not substantially altered
effect on fibril formation, bulk measurements (Aβ1–40 fibril formation [5]): strongly inhibits fibril formation
binding to soluble oligomers (Aβ1–40 oligomers; all oligomers found during aggregation and disaggregation): all of which interact with clusterin to form long-lived, stable complexes; also recorded: binds to all members of the ensemble of soluble oligomers
persistence of clusterin:Aβ complexes (Aβ1–40 oligomers; formed at 100 nM, after dilution at picomolar concentrations): over 200 h
reduction in average size of species present (Aβ1–40 [3]; 2 μM Aβ1–40, 24 h aggregation, 2 µM clusterin added at 4 h, P-value 0.01): approximately 50%
